Data taken from ChEMBL document CHEMBL5550111, “Design, synthesis and biological evaluation of aryloxy thiophosphoramidate triesters of anticancer nucleoside analogues” (Bioorg Med Chem, 2024).

Assays:
[1] = test system: SK-MES-1; experiment: Cytotoxicity against human SK-MES-1 cells assessed as inhibition of cell viability incubated for 72 hrs by MTS assay; assay type: functional, cell-based; conditions: SK-MES-1, 72 h
Method in brief: (§1)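 Cells seeded at 0.5 to 100 × 10^3 per well the day before treatment, then exposed for 72 h to 9 serial concentrations (3.16-fold dilutions, top 198 μM), in duplicate. MTS added for a final 4 h at 37 °C and absorbance read. IC50 is the concentration giving 50% loss of viability. MI% is the maximum inhibition over the tested range.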

[2] = test system: COLO 205; experiment: Cytotoxicity against human COLO 205 cells assessed as maximum inhibition of cell viability upto 198 uM incubated for 72 hrs by MTS assay relative to control; assay type: functional; conditions: up to 198 µM
Method in brief: (§2)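 Cells seeded at 0.5 to 100 × 10^3 per well the day before drug addition, then exposed to compound for 72 h. MTS added afterwards, with a further 4 h at 37 °C, and absorbance read. Tested in duplicate at 9 serial 3.16-fold dilutions, top concentration 198 μM. MI% is the maximum inhibition of viability across the tested range.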

[3] = test system: MIA PaCa-2; experiment: Cytotoxicity against human MIA PaCa-2 cells assessed as maximum inhibition of cell viability upto 198 uM incubated for 72 hrs by MTS assay relative to control; assay type: functional; conditions: up to 198 µM; method in brief: as §2
[4] = test system: HepG2; experiment: Cytotoxicity against human HepG2 cells assessed as inhibition of cell viability incubated for 72 hrs by MTS assay; assay type: functional, cell-based; conditions: HepG2, 72 h; method in brief: as §1
[5] = test system: RT112/84; experiment: Cytotoxicity against human RT112/84 cells assessed as maximum inhibition of cell viability upto 198 uM incubated for 72 hrs by MTS assay relative to control; assay type: functional; conditions: up to 198 µM; method in brief: as §2
[6] = test system: SK-MES-1; experiment: Cytotoxicity against human SK-MES-1 cells assessed as maximum inhibition of cell viability upto 198 uM incubated for 72 hrs by MTS assay relative to control; assay type: functional; conditions: up to 198 µM; method in brief: as §2
[7] = test system: HepG2; experiment: Cytotoxicity against human HepG2 cells assessed as maximum inhibition of cell viability upto 198 uM incubated for 72 hrs by MTS assay relative to control; assay type: functional; conditions: up to 198 µM; method in brief: as §2
[8] = test system: RPMI-8226; experiment: Cytotoxicity against human RPMI-8226 cells assessed as maximum inhibition of cell viability upto 198 uM incubated for 72 hrs by MTS assay relative to control; assay type: functional; conditions: up to 198 µM; method in brief: as §2
[9] = test system: MIA PaCa-2; experiment: Cytotoxicity against human MIA PaCa-2 cells assessed as inhibition of cell viability incubated for 72 hrs by MTS assay; assay type: functional, cell-based; conditions: MIA PaCa-2, 72 h; method in brief: as §1
[10] = test system: RPMI-8226; experiment: Cytotoxicity against human RPMI-8226 cells assessed as inhibition of cell viability incubated for 72 hrs by MTS assay; assay type: functional, cell-based; conditions: RPMI-8226, 72 h; method in brief: as §1
[11] = test system: NCI-H1975; experiment: Cytotoxicity against human NCI-H1975 cells assessed as maximum inhibition of cell viability upto 198 uM incubated for 72 hrs by MTS assay relative to control; assay type: functional; conditions: up to 198 µM; method in brief: as §2
[12] = test system: RT112/84; experiment: Cytotoxicity against human RT112/84 cells assessed as inhibition of cell viability incubated for 72 hrs by MTS assay; assay type: functional, cell-based; conditions: RT112/84, 72 h; method in brief: as §1
[13] = test system: OVCAR-3; experiment: Cytotoxicity against human OVCAR-3 cells assessed as inhibition of cell viability incubated for 72 hrs by MTS assay; assay type: functional, cell-based; conditions: OVCAR-3, 72 h; method in brief: as §1
[14] = test system: HT-29; experiment: Cytotoxicity against human HT-29 cells assessed as maximum inhibition of cell viability upto 198 uM incubated for 72 hrs by MTS assay relative to control; assay type: functional; conditions: up to 198 µM; method in brief: as §2
[15] = test system: OVCAR-3; experiment: Cytotoxicity against human OVCAR-3 cells assessed as maximum inhibition of cell viability upto 198 uM incubated for 72 hrs by MTS assay relative to control; assay type: functional; conditions: up to 198 µM; method in brief: as §2
[16] = test system: COLO 205; experiment: Cytotoxicity against human COLO 205 cells assessed as inhibition of cell viability incubated for 72 hrs by MTS assay; assay type: functional, cell-based; conditions: COLO 205, 72 h; method in brief: as §1
[17] = test system: HT-29; experiment: Cytotoxicity against human HT-29 cells assessed as inhibition of cell viability incubated for 72 hrs by MTS assay; assay type: functional, cell-based; conditions: HT-29, 72 h; method in brief: as §1

`Nc1nc(=O)n([C@H]2C[C@H](O)[C@@H](CO)O2)cc1F` gave an IC50 [1] of 90 nM, an Imax [2] of 88% and an Imax [3] of 85%. The IC50 [4] was 53900 nM, the Imax [5] was 67% and the Imax [6] was 67%. It also gave an Imax [7] of 67%, an Imax [8] of 100% and an IC50 [9] of 300 nM. It also gave an IC50 [10] of 11800 nM, an Imax [11] of 91% and an IC50 [12] of 90 nM. For the same compound, the IC50 [13] was 740 nM, the Imax [14] was 83% and the Imax [15] was 58%. For the same compound, the IC50 [16] was 20 nM and the IC50 [17] was 130 nM.
